According to ChEMBL document CHEMBL3351241, “Metabolic stability optimization and metabolite identification of 2,5-thiophene amide 17β-hydroxysteroid dehydrogenase type 2 inhibitors” (Eur J Med Chem, 2014):

What was measured:
[1] = Half-life in human liver microsome S9 fraction at 1 uM up to 60 mins by LC-MS/MS analysis; type: ADME, microsomes
Method in brief: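 Sampled at 0, 5, 15 and 60 min and quenched with 2 volumes cold acetonitrile containing internal standard. Remaining parent quantified by LC-MS/MS to give t1/2.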

[2] = biological target: T1, 17-beta-hydroxysteroid dehydrogenase type 2 (Homo sapiens, UniProt P37059); test: Displacement of [3H]E2 from human placental microsomal 17beta-HSD2 after 20 mins by cell-free assay
T1 sequence (P37059 whole entry): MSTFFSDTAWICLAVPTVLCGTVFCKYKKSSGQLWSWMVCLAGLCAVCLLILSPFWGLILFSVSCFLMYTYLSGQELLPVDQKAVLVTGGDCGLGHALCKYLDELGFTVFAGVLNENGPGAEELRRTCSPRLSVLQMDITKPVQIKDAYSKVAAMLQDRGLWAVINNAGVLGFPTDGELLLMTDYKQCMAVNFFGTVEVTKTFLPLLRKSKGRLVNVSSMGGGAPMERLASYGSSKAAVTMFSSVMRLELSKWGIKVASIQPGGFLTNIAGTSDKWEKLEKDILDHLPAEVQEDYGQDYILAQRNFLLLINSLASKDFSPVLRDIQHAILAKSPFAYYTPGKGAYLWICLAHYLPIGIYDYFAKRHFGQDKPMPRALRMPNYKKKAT
Method in brief: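 Microsomal 17β-HSD2 from human placenta, 150,000 g pellet. Started with unlabeled plus [3H]-E2 (final 500 nM), stopped after 20 min with HgCl2, ether-extracted. E1/E2 resolved by radio-HPLC, giving % conversion. Inhibition read at 1 µM.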

[3] = biological target: T2, 17-beta-hydroxysteroid dehydrogenase type 1 (Homo sapiens, UniProt P14061); test: Displacement of [3H]E1 from human placental cytosolic17beta-HSD1 after 10 mins by cell-free assay
T2 sequence (P14061 whole entry): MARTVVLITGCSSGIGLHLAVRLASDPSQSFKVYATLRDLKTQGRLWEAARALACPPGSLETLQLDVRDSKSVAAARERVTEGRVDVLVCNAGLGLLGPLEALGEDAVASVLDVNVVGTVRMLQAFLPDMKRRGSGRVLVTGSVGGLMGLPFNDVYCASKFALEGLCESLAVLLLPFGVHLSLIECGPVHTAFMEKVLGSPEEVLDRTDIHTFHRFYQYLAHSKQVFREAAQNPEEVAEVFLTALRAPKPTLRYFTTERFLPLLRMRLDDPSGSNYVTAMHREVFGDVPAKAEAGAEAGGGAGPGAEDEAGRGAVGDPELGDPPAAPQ
Method in brief: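 Cytosolic 17β-HSD1 from human placenta, ammonium sulfate precipitated. Enzyme incubated with NADH 500 µM, test compound and unlabeled plus [3H]-E1 (final 500 nM) for 10 min at 37 °C. Reaction stopped with HgCl2 and extracted with ether. E1/E2 separated by C18 RP HPLC (acetonitrile/water 45:55) with radioflow detection. Activity taken as % conversion. Percent inhibition read at 1 µM.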

Homo sapiens = species: Homo sapiens; test: Selectivity factor, ratio of IC50 for human placental cytosolic17beta-HSD1 to IC50 for human placental microsomal 17beta-HSD2
[4] = biological target: T3, Estrogen receptor (Homo sapiens) (UniProt P03372); test: Displacement of [3H]E2 from human recombinant ERalpha at 3 nM after 16 to 20 hrs by cell-free assay
T3 sequence (whole entry): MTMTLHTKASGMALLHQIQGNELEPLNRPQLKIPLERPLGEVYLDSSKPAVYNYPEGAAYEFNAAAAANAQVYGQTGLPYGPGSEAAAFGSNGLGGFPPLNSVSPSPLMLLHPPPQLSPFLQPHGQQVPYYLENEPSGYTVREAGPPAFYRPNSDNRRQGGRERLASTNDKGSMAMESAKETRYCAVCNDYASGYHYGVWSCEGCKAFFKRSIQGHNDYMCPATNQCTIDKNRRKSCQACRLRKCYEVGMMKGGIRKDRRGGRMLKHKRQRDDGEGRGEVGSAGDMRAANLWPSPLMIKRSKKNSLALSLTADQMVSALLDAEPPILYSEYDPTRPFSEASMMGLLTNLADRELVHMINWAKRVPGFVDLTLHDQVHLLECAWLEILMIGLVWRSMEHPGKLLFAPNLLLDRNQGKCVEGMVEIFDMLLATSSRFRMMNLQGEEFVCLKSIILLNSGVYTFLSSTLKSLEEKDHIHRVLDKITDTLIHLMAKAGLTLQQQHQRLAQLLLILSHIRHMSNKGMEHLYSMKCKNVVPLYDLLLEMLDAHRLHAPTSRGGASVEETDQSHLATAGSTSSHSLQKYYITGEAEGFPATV
Method in brief: (§1)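 Recombinant human ERα (1 nM, [3H]-E2 3 nM) or ERβ (4 nM, [3H]-E2 10 nM) incubated with test compound, 5% DMSO final, for 16–20 h at 4 °C. Nonspecific binding set with 100-fold unlabeled E2. Complexes bound to hydroxyapatite, washed three times, counted by liquid scintillation. Compounds tested at 1000-fold the [3H]-E2 level (3 µM ERα, 10 µM ERβ). Below 50% displacement classed RBA <0.1%.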

[5] = biological target: Estrogen receptor beta (Homo sapiens) (UniProt Q92731); test: Displacement of [3H]E2 from human recombinant ERbeta at 10 nM after 16 to 20 hrs by cell-free assay; method in brief: as §1
Chain of Estrogen receptor beta (Homo sapiens) (Q92731 whole entry): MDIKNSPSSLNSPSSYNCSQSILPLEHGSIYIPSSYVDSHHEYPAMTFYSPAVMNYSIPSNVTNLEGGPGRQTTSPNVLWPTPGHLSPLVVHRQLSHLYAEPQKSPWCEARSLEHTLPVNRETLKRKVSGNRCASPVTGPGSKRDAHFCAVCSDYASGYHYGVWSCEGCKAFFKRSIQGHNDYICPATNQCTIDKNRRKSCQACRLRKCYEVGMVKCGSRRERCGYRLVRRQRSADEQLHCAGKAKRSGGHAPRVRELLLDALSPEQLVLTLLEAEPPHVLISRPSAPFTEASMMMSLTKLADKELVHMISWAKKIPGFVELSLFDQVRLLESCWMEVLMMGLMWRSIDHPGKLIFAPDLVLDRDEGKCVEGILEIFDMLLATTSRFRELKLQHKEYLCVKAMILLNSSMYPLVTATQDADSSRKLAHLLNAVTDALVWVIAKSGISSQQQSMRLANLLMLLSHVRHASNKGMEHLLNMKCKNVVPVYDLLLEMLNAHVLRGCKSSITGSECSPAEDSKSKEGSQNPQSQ

[6] = Drug metabolism in human liver microsome S9 fraction assessed as didemethylation metabolite formation by LC-MS/MS analysis; type: ADME; conditions: microsomes
[7] = Drug metabolism in human liver microsome S9 fraction treated with N-Methyl-N,5-bis(3-methylphenyl)thiophene-2-carboxamide by LC-MS/MS analysis; type: ADME; conditions: microsomes
[8] = Half-life in human liver microsome S9 fraction at 3 uM up to 45 mins by LC-MS/MS analysis; type: ADME, microsomes
[9] = Drug metabolism in human liver microsome S9 fraction assessed as demethylation/hydroxylation metabolite formation by LC-MS/MS analysis; type: ADME; conditions: microsomes
[10] = Drug metabolism in human liver microsome S9 fraction assessed as acid metabolite formation by LC-MS/MS analysis; type: ADME; conditions: microsomes
[11] = Drug metabolism in human liver microsome S9 fraction assessed as di-hydroxylation metabolite formation by LC-MS/MS analysis; type: ADME; conditions: microsomes

| Compound | IC50 [2] | IC50 [3] | Ratio IC50 (Homo sapiens) | inhibition [4] | inhibition [5] | other results |
| --- | --- | --- | --- | --- | --- | --- |
| Cc1ccc(-c2ccc(C(=O)N(C)c3ccccc3C)s2)cc1 | 225 nM | 698 nM | 3 |  |  | half-life at 1 µM [1]: 22 min |
| Cc1ccc(N(C)C(=O)c2ccc(-c3ccc(C)c(C)c3)s2)cc1 |  |  |  | 5% | 4% |  |
| Cc1cccc(N(C)C(=O)c2ccc(-c3cccc(CO)c3)s2)c1 |  |  |  |  |  | Drug metabolism [7]: metabolite_notdetected |
| COc1cccc(N(C)C(=O)c2ccc(-c3cccc(N(C)C)c3)s2)c1 |  |  |  |  |  | half-life at 3 µM [8]: 29 min |
| Cc1cccc(-c2ccc(C(=O)N(C)c3cccc(C)c3)cc2)c1 |  |  |  | 8% | 11% |  |
| COc1cccc(-c2ccc(C(=O)N(C)c3cccc(OC)c3)s2)c1 |  |  |  |  |  | Drug metabolism [9]: metabolite_notdetected; Drug metabolism [10]: metabolite_notdetected |
| COc1cccc(N(C)C(=O)c2ccc(-c3cccc(C)c3)s2)c1 |  |  |  |  |  | Drug metabolism [10]: metabolite_notdetected; Drug metabolism [11]: metabolite_notdetected; Drug metabolism [6]: metabolite_notdetected |
| Cc1ccc(-c2ccc(C(=O)N(C)c3cccc(C)c3)s2)cc1 |  |  |  | 11% | 34% |  |
| COc1cc(-c2cccc(C)c2)sc1C(=O)N(C)c1cccc(C)c1 | 127 nM | 16700 nM | 132 |  |  |  |
| COc1cccc(N(C)C(=O)c2ccc(-c3cccc(OC)c3F)s2)c1 |  |  |  |  |  | half-life at 1 µM [1]: 12 min |
| Cc1cccc(-c2cnc(C(=O)N(C)c3cccc(C)c3)s2)c1 | 499 nM | 25300 nM | 51 | 9% | 0% | half-life at 1 µM [1]: 5 min |

The next lines start with results.

| IC50 [2] | IC50 [3] | Ratio IC50 (Homo sapiens) | inhibition [4] | inhibition [5] | Compound | other results |
| --- | --- | --- | --- | --- | --- | --- |
|  |  |  | 12% | 21% | Cc1cccc(-c2ccc(C(=O)N(C)c3cccc(C)c3)s2)c1 | Drug metabolism [6]: metabolite_notdetected |
| 327 nM | 9410 nM | 29 | 16% | 11% | Cc1cccc(-c2ccc(C(=O)N(C)c3cccc(Cl)c3)s2)c1 |  |
